# What was measured:
# [1] = test system: C57BL/6 mice on a high-fat diet; experiment: Glucose homeostasis and liver lipid metabolism in high-fat diet obese mice; type: in vivo, mouse
# recombinant human CD38 [2] = biological target: T1, recombinant human CD38 (Homo sapiens, UniProt P28907); experiment: In vitro CD38 ADP-ribosyl-cyclase activity; type: biochemical
# T1 sequence (P28907 43-300 limits assumed): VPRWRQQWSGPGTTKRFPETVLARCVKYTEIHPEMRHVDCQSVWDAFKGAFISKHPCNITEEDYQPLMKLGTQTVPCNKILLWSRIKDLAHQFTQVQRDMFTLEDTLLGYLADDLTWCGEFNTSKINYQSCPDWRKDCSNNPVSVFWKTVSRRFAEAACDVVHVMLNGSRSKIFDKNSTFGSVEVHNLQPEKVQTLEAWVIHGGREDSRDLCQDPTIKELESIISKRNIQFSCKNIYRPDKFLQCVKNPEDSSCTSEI
# AMPK = conditions: cited from earlier work
# CD38 [3] = biological target: T2, CD38 (Mus musculus, UniProt P56528); experiment: Liver CD38 activity, NAD+ and protein readouts in high-fat diet obese mice; type: in vivo; conditions: 100 mg/kg i.p. daily for 1 week vs vehicle
# T2 sequence (P56528 1-304): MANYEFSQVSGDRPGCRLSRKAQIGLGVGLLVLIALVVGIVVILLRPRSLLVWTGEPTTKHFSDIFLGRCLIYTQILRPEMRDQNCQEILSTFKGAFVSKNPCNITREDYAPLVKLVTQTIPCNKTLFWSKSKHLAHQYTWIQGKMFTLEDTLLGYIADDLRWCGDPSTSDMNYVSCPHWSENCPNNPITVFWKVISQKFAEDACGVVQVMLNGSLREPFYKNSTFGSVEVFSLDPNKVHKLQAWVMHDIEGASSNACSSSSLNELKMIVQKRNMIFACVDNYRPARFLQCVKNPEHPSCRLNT
# Method in brief: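 Twelve 20-week-old C57BL/6 mice were fed a high-fat diet (60% of calories from fat) ad libitum for 4 weeks, then randomised into two groups. Groups received the test compound at 100 mg/kg i.p. or DMSO vehicle once daily for 7 days while staying on the diet. Hepatic NAD+ was measured by enzymatic cycling. Liver lysates were immunoblotted with anti-acetyl-lysine and quantified as intensity-profile area; n = 3 per group.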
# atherosclerosis in mice = conditions: cited from earlier work
# [4] = biological target: T3, endogenous CD38 (A549 cells) (Homo sapiens, UniProt P28907); experiment: Endogenous CD38 NAD+ase activity in protein lysates from A549 cells; type: biochemical
# T3 sequence (P28907 1-300): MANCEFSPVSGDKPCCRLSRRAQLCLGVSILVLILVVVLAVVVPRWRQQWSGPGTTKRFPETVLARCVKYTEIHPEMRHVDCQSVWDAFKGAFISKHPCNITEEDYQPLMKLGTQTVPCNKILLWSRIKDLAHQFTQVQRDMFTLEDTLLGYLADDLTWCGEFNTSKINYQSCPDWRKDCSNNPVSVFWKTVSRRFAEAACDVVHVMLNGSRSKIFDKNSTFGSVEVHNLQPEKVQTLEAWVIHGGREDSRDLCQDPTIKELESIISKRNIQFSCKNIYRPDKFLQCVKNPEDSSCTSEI
# [5] = test system: wild-type and CD38 knockout MEFs; experiment: Intracellular NAD+ levels in wild-type and CD38 knockout MEFs; type: cell-based, mouse; conditions: quercetin 50 μmol/L, 6 h; for Intracellular NAD+ levels in CD38 knockout MEFs: apigenin 25 μmol/L
# HepG2 cells [6] = experiment: Lipid accumulation in HepG2 cells; type: cell-based, human; conditions: 0.5 mmol/L oleate/palmitate (2:1) plus 25 μmol/L apigenin
# A549 cells = experiment: Intracellular NAD+ levels in A549 cells; type: cell-based, human; conditions: for Intracellular NAD+ levels over time in cells incubated in PBS: A549 cells in PBS, quercetin 50 μmol/L, apigenin 25 μmol/L; for Intracellular NAD+ levels, dose response: A549 cells, 6 h incubation
# HepG2 cells [7] = experiment: Protein acetylation in HepG2 cells; type: cell-based, human
# recombinant human CD38 [8] = biological target: T1, recombinant human CD38; experiment: In vitro CD38 NAD+ase activity; type: biochemical
# SIRT1 = conditions: cited from earlier work
# CD38 [9] = conditions: ref Kellenberger et al. 19; cited from earlier work
structure (smiles),measurement,setting,value
"O=c1cc(-c2ccc(O)cc2)oc2cc(O)cc(O)c12 [apigenin, 5,7-dihydroxy-2-(4-hydroxyphenyl)-4H-1-benzopyran-4-one]",Total triglyceride content in the liver,[1]; 100 mg/kg i.p. daily for 1 week vs control,lower triglyceride levels in the liver
same,Liver mRNA expression of lipid oxidation markers (RT-PCR),[1]; 100 mg/kg i.p. daily for 1 week vs vehicle,increased expression of the enzymes MCAD and LCAD in the liver
same,"Glucose homeostasis (glucose tolerance test, AUC)","[1]; 100 mg/kg i.p. daily for 1 week, 1.5 g/kg i.p. dextrose",improve glucose homeostasis
same,Food intake and body weight during treatment,[1]; 100 mg/kg i.p. daily for 7 days vs vehicle,no difference in these parameters between groups
same,Fasting blood glucose levels,"[1]; 100 mg/kg i.p. daily, 24 h fasting, day 7",significantly lower
same,"Blood glucose levels, ad libitum feeding","[1]; 100 mg/kg i.p. daily, after 4 days of treatment vs control",significantly lower blood glucose levels
same,IC50,recombinant human CD38 [2],12.8 ± 1.6 µM
same,AMPK activation,AMPK,very poor AMPK activator
same,CD38 activity in the liver,CD38 [3],decreased CD38 activity in the liver
same,Global acetylation of proteins in liver (acetyl-lysine antibody),CD38 [3],statistically significant decrease in global acetylation of proteins
same,Hepatic NAD+ levels,CD38 [3],increase in hepatic NAD^+ levels
same,"Liver expression of CD38, SIRT1, Nampt (immunoblot)",CD38 [3],"no significant differences in the expression of CD38, SIRT1, or Nampt"
same,Liver phosphorylation (Thr172) and total levels of AMPK (immunoblot),CD38 [3],did not see any changes in phosphorylation or total levels of AMPK
same,Atherosclerosis in mice,atherosclerosis in mice,ameliorate atherosclerosis in mice
same,IC50,[4],14.8 ± 2.2 µM
same,Intracellular NAD+ levels in CD38 knockout MEFs,[5],had no effect on NAD^+ levels
same,Lipid accumulation (total triglycerides) in cells,HepG2 cells [6],decreases lipid accumulation in cells
same,Intracellular NAD+ levels over time in cells incubated in PBS,A549 cells,protected against NAD^+ depletion
same,"Intracellular NAD+ levels, dose response",A549 cells,increased NAD^+ levels in cells in a dose-dependent manner
same,Total protein acetylation,"HepG2 cells [7]; apigenin 25 μmol/L, 6 h",decreases total protein acetylation
same,Acetylation of p53 (K382) and RelA/p65 (K310),"HepG2 cells [7]; apigenin 25 M (so in the source), 4 hours, MG132 10 µM",decreased acetylation of p53 at K382 and also of RelA/p65 at K310
"O=c1c(O)c(-c2ccc(O)c(O)c2)oc2cc(O)cc(O)c12 [quercetin, 2-(3,4-dihydroxyphenyl)-3,5,7-trihydroxy-4H-chromen-4-one]",Atherosclerosis in mice,atherosclerosis in mice,ameliorate atherosclerosis in mice
same,IC50,[4],16.4 ± 1.8 µM
same,Intracellular NAD+ levels in CD38 knockout MEFs,[5],does not further increase NAD^+ levels in CD38 knockout MEFs
same,Intracellular NAD+ levels in wild-type MEFs,[5]; wild-type MEFs,promotes an increase in NAD^+ in the wild-type MEFs
same,IC50,recombinant human CD38 [8],13.8 ± 2.1 µM
same,SIRT1 activation in vitro,SIRT1,activate SIRT1 in vitro
same,Intracellular NAD+ levels over time in cells incubated in PBS,A549 cells,NAD^+ levels were stable over time
same,"Intracellular NAD+ levels, dose response",A549 cells,promotes an increase in intracellular NAD^+ in a dose-dependent manner
same,CD38 inhibition in vitro,CD38 [9],inhibit CD38 in vitro
